An excerpt weighted towards active compounds, which were near 2.6% of everything screened.
Rad51 HR inh – human RAD51 strand exchange inhibitors, primary screen, biochemical, fluorescence | AID 1385, 2008 | hRad51 DNA strand exchange, fluorescence dequenching | inhibition, % at 10 µM | 200,000 compounds, 0.085% hits | DNA repair protein RAD51 homolog 1 (Homo sapiens), Q06609;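 active = inhibition above 40% at the single screening dose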
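Material: human Rad51–ssDNA filaments; Probe or stimulus: labelled 47-mer dsDNA for strand exchange; Doses: single 10 µM dose; Incubation: 37 °C 15-min filament assembly, 30-min compound preincubation, 15-min exchange; Technique: FRET fluorescence dequenching, excitation 485 nm, emission 520 nm; Measure: Fluorescence-based percent inhibition, control- and blank-normalised; Benchmarks: plate control and blank wells.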
CHT block – inhibitors of human choline transporter CHT; CHT-expressing cells, membrane potential dye, choline response; stronger effect = lower value; B-score at 10 µM; 310,000 compounds, 0.86% hits;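 active = B-score over 3 SD under the library average, and starting fluorescence ratio not unusually high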;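 note: choline stimulus applied at its EC90 after an EC20 pre-addition; B-score computed on integrated fluorescence ratio after choline addition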
Target sequence (Q9GZV3 whole entry, looked up): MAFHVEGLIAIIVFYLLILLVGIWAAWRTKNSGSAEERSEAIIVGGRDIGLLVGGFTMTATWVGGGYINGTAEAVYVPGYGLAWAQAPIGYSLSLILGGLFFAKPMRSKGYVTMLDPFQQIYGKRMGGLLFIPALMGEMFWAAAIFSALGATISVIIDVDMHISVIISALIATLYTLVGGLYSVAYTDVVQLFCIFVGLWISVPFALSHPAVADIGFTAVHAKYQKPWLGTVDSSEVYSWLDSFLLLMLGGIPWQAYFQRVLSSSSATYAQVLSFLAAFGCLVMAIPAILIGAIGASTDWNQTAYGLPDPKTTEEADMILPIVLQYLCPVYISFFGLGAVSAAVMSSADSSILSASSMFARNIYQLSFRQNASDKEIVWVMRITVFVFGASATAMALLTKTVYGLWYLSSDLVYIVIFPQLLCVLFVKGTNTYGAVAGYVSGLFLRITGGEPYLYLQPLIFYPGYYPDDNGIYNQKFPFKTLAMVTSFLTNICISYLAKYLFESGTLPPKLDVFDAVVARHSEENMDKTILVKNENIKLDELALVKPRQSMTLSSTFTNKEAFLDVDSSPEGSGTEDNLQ
CHT PAM – CHT positive allosteric modulators, primary screen, cell-based, membrane potential dye, choline EC20 | CHT-expressing cells; stronger effect = higher value; LV-AA mutant CHT in HEK293 cells | B-score at 10 µM | 310,000 compounds, 0.49% hits;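 active = initial fluorescence not abnormally high and integrated response B-score, plate-corrected, over 3 SD above library mean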
KCC2 mod – KCC2 cotransporter modulators, thallium flux, primary screen, cell-based, HEK293 KCC2, FluoZin-2 fluorescence, MLSMR. KCC2 cells, thallium flux FluoZin-2 fluorescence. AID 1456, 2008. 190,000 compounds, 2.2% hits. B-score of Tl+ flux slope (higher = more flux/activation; lower = inhibition) at 10 µM;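 active = thallium flux slope and its plate-corrected score both differing from the plate sample mean at a set confidence after two filtering rounds, in either direction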;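 note: slope of fluorescence scaled to starting intensity during 10 to 20 s after thallium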
KCC2 sec1 – KCC2 modulators in sodium-free buffer, confirmation, cell-based, HEK293 KCC2, thallium flux, secondary assay. shares compounds with KCC2 mod. FluoZin2 fluorescence; stronger effect = higher value. normalised thallium flux (F/F0 slope) at 10 µM. AID 1713, 2009. 3,700 compounds, 15% hits;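 active = thallium flux slope above the same plate's solvent-only control mean plus 3 SD; inconclusive = the two replicate wells disagree; inactive = no significant difference from solvent-only control wells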
KCC2 bumet counter – thallium flux persisting under bumetanide in KCC2 cells, confirmation, counter-screen for KCC2 modulator project, cell-based, HEK293 KCC2, FluoZin2, secondary assay 3 | AID 1714, 2009 | HEK293-KCC2 + bumetanide/ouabain; stronger effect = higher value | 3,700 compounds, 49% hits | shares compounds with KCC2 mod | normalized thallium flux at 10 µM;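 active = thallium entry rate above the same plate's blocked-transporter control wells by more than 3 SD; inconclusive = the two repeat wells disagree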;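 note: raw slope of fluorescence over initial fluorescence between 10 and 20 s after thallium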
KCC2 sec2 – KCC2 modulators without ouabain present, confirmation, cell-based, HEK293 KCC2, thallium flux, FluoZin2, secondary assay 2; normalized thallium flux at 10 µM; shares compounds with KCC2 mod; AID 1715, 2009; thallium flux FluoZin2 fluorescence; actives lie on both sides; F/F0 rise rate, 10–20 s post-thallium; 3,700 compounds, 23% hits;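 active = thallium flux slope more than 3 SD above or below the plate's solvent-only control mean, mostly below; inconclusive = the two repeat wells disagreed; inactive = no significant shift from solvent-only controls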
HEK counter1 – thallium flux modulation in parental HEK cells, confirmation, counter-screen for KCC2 modulator project, cell-based, counterscreen 1. 3,700 compounds, 46% hits. shares compounds with KCC2 mod. thallium flux rate (normalised fluorescence) at 10 µM. HEK293 parental cells, thallium flux FluoZin2, ouabain; baseline-ratio fluorescence slope, 10–20 s after thallium;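 active = thallium flux rate significantly above the same plate's solvent-only control wells, beyond their mean plus 3 SD; inconclusive = the two replicate wells gave conflicting results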
KCC2 retest ouab – KCC2 inhibitors and activators, ouabain retest, confirmation, HEK-KCC2 cells; shares compounds with KCC2 mod; HEK293-KCC2, thallium flux FluoZin2 fluorescence; bidirectional: low = inhibitor, high = activator; raw Tl+ flux slope (below DMSO = inhibition, above = activation) at 10 µM; 3,700 compounds, 48% hits; AID 1717, 2009;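 active = thallium flux slope beyond 3 SD from same-plate DMSO control mean in most replicates, usually higher, sometimes lower; inconclusive = repeat tests gave conflicting results; inactive = no significant difference from controls in most replicates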;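 note: slope of initial-normalized fluorescence between seconds 10 and 20 after thallium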
HEK counter2 – native HEK Tl+ uptake effects, second counter-screen – HEK cells, counterscreen 2, counter-screen for KCC2 modulator project, confirmation. HEK293 parental, thallium flux FluoZin-2 fluorescence slope. thallium flux slope at 10 µM. 3,700 compounds, 33% hits. shares compounds with KCC2 mod;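 active = thallium flux slope above the same plate's solvent-control mean plus 3 SD in both duplicate wells; inconclusive = duplicate wells that disagreed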;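 note: run without ouabain in cells lacking the KCC2 cotransporter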
Numbers stand for hits; i = inactive; ? = inconclusive; nt = no result shown.

SMILES | Rad51 HR inh | CHT block | CHT PAM | KCC2 mod | KCC2 sec1 | KCC2 bumet counter | KCC2 sec2 | HEK counter1 | KCC2 retest ouab | HEK counter2
Cc1cc2c(cc1C)NC(c1nc3ccccc3[nH]1)C1=C(CC(C)(C)CC1=O)N2 (stereo not drawn) | nt | i | i | -3.76 | i | i | i | i | i | i
CCOC(=O)C1CCCN(c2c(NCCCN(CC)c3ccccc3)c(=O)c2=O)C1 (stereo not drawn) | i | i | i | 4.57 | i | i | i | i | i | i
COc1ccccc1CNC(=O)c1ccc(NC2=NC3CS(=O)(=O)CC3S2)cc1 (stereo not drawn) | nt | i | i | nt | nt | nt | nt | nt | nt | nt
O=S(=O)(Nc1cc(Sc2cccc3cccnc23)c(O)c2ccccc12)c1ccccc1 | nt | nt | nt | 48 | 0.035 | 0.08 | 0.044 | 0.049 | 0.058 | 0.015
Cc1c(CCC(=O)NC2CC2)c(=O)oc2c(C)c(O)ccc12 | nt | i | i | nt | nt | nt | nt | nt | nt | nt
Cc1ccc(NC(=S)N2CCCC(c3nc4ccccc4[nH]3)C2)cc1 (stereo not drawn) | i | i | i | i | nt | nt | nt | nt | nt | nt
Cc1cc(N2C(=O)C(O)=C(C(=O)c3ccc(C)o3)C2c2ccc([N+](=O)[O-])cc2)no1 (stereo not drawn) | nt | i | i | nt | nt | nt | nt | nt | nt | nt
CCOC(=O)C1CCN(C(=O)CCc2ccc(S(=O)(=O)NCC(C)C)cc2)CC1 | nt | i | i | nt | nt | nt | nt | nt | nt | nt
COc1cc(C(=O)OCC(=O)c2cc(C)n(C)c2C)cc(OC)c1OC | i | i | i | 6.7 | i | i | i | i | i | i
CC(C)Cn1c(-c2ccc(C#N)cc2)nc2c1c(=O)[nH]c(=O)n2CC(C)C | i | i | i | nt | i | i | i | i | i | i
N=C1SCC(=O)N1c1ncc(Cc2ccccc2Cl)s1 | i | nt | nt | 10.7 | i | 0.0195 | i | 0.0137 | ? | i
COc1ccc(Cn2ccnc2SCC(=O)Nc2cccc(NC(C)=O)c2)cc1 | i | i | i | i | nt | nt | nt | nt | nt | nt
COc1ccc(NC(=O)C(=O)Nc2cccc3cccnc23)cc1OC | nt | i | i | nt | nt | nt | nt | nt | nt | nt
Cc1ccccc1OCC(=O)NNC(=O)CN1C(=O)c2ccccc2C1=O | i | i | i | i | nt | nt | nt | nt | nt | nt
COc1ccc(NC(=O)CSc2nnc(Cc3ccccc3)o2)c(OC)c1 | i | i | i | -3.9 | i | i | i | ? | 0.014 | i
O=C(Nc1ccccc1Br)C(=O)N1CCCC1 | i | i | i | i | nt | nt | nt | nt | nt | nt
CC1=CCC[C@@H]2[C@@](C)(CC/C(C)=C/C(=O)O)[C@H](C)CC[C@@]12C | i | i | i | 3.5 | i | 0.012 | i | 0.015 | ? | i
COCc1nnc(NC(=O)CSc2ccccc2)s1 | i | i | i | -4.8 | i | i | i | i | i | i
CCc1ccc(C(=O)Cn2ncc(Cl)c(Cl)c2=O)cc1 | i | i | i | nt | nt | nt | nt | nt | nt | nt

Compound activity: PubChem BioAssay, several laboratories
